Experimental data reported in ChEMBL document CHEMBL1140605, “Ester-based precursors to increase the bioavailability of quercetin” (J Med Chem, 2007).

What was measured:
[1] = Solubility in Hanks balanced salt solution at 1 mg after 24 hrs; type: physicochemical
[2] = Permeability from apical to basolateral side of dog MDCK2 cell monolayer assessed as intact drug level in basolateral compartment after 6 hrs; type: ADME, cell-based, Canis lupus familiaris; conditions: mdck-ii
Outline: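 MDCK-2 monolayers were grown in DMEM with 10% FBS, seeded at 5 × 10⁵ cells/cm² on 24-mm Transwell inserts, and used at TER 100-300 Ω·cm² (10-20 days). Apical dosing was formally 30-50 µM compound in HBSS with 0.1% DMSO. After 6 h, basolateral solution was analysed by HPLC-UV at 300/370 nm and quantified against standard curves (quantification limit 0.2 µM).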

[3] = Chemical stability assessed as half life of hydrolysis; type: physicochemical
Outline: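 UV-vis spectra (190-500 nm) followed in PBS (20 mM, pH 7.0, ionic strength 0.1 M with KCl)/CH₃CN 1:1 at 25 °C. The reaction was started by adding substrate freshly dissolved in acetonitrile, to a final (3-8) × 10^-5 M. Observed first- and second-step hydrolysis rate constants came from fitting the spectral data to a kinetic equation, and half-life was derived from them.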

Caco-2 = assay: Permeability from apical to basolateral side of human Caco-2 cell monolayer assessed as intact drug level in basolateral compartment after 6 hrs; type: ADME, cell-based; conditions: caco-2, 6 h
Outline: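 Caco-2 cells were cultured in DMEM with 10% FBS, seeded at 3 × 10⁵ cells/cm² on 24-mm Transwell inserts, and tested at TER 1.5-2 kΩ·cm² (10-20 days). Compound at formally 30-50 µM in HBSS with 0.1% DMSO was placed apically. Basolateral content at 6 h was measured by HPLC-UV (300/370 nm) against standard curves; quantification limit 0.2 µM.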

[4] = Permeability from apical to basolateral side of dog MDCK1 cell monolayer assessed as intact drug level in basolateral compartment after 6 hrs; type: ADME, cell-based, Canis lupus familiaris; conditions: mdck1, 6 h
Outline: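 MDCK-1 cells in DMEM with 10% FBS were seeded at 3 × 10⁵ cells/cm² on 24-mm Transwell inserts and used at TER ~10-15 kΩ·cm² (10-20 days). Compound was applied apically at formally 30-50 µM in HBSS with 0.1% DMSO. Basolateral fluid was taken at 6 h and quantified by HPLC-UV (300/370 nm) against standard curves; quantification limit 0.2 µM.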

Row | solubility at 24 h [1] [µM] | Structure (SMILES) | other results
1 | 1.1 | CC(=O)Oc1cc(OC(C)=O)c2c(=O)c(OC(C)=O)c(-c3ccc(OC(C)=O)c(OC(C)=O)c3)oc2c1 | Activity [2]: 0.5%
2 | 12 | CC(=O)Oc1cc(OC(C)=O)c2c(=O)c(OC(C)=O)c(-c3ccc(OC(C)=O)c(OC(=O)[C@@H](C)NC(=O)OC(C)(C)C)c3)oc2c1 | –
3 | – | CC(C)(C)OC(=O)N[C@H]1CC[C@@H](C(=O)Oc2cc(-c3oc4cc(O)cc(O)c4c(=O)c3O)ccc2O)CC1 | t1/2 [3]: 3.31 h
4 | 0.4 | CC(=O)Oc1cc(OC(C)=O)c2c(=O)c(OC(C)=O)c(-c3ccc(OC(C)=O)c(OC(=O)c4ccc(NC(=O)OC(C)(C)C)cc4)c3)oc2c1 | –
5 | 2.5 | CC(=O)Oc1cc(OC(C)=O)c2c(=O)c(OC(C)=O)c(-c3ccc(OC(C)=O)c(OC(=O)CCCNC(=O)OC(C)(C)C)c3)oc2c1 | –
6 | 0.4 | CC(C)(C)OC(=O)Nc1ccc(C(=O)Oc2cc(-c3oc4cc(O)cc(O)c4c(=O)c3O)ccc2O)cc1 | –
7 | – | CC(C)(C)OC(=O)NCCCCCC(=O)Oc1cc(-c2oc3cc(O)cc(O)c3c(=O)c2O)ccc1O | t1/2 [3]: 3.67 h
8 | – | CC(C)(C)OC(=O)NCCCC(=O)Oc1cc(-c2oc3cc(O)cc(O)c3c(=O)c2O)ccc1O | t1/2 [3]: 2.08 h
9 | 0.8 | CC(=O)Oc1cc(OC(C)=O)c2c(=O)c(OC(C)=O)c(-c3ccc(OC(C)=O)c(OC(=O)[C@H]4CC[C@@H](NC(=O)OC(C)(C)C)CC4)c3)oc2c1 | –
10 | 3.9 | CC(=O)Oc1cc(OC(C)=O)c2c(=O)c(OC(C)=O)c(-c3ccc(OC(C)=O)c(OC(=O)CCCCCNC(=O)OC(C)(C)C)c3)oc2c1 | –
11 | 1 | CC(=O)Oc1cc(OC(C)=O)c2c(=O)c(OC(C)=O)c(-c3ccc(OC(C)=O)c(OC(=O)c4ccc(N)cc4)c3)oc2c1 | –
12 | 1.5 | Nc1ccc(C(=O)Oc2cc(-c3oc4cc(O)cc(O)c4c(=O)c3O)ccc2O)cc1 | –

Row | Structure (SMILES) | solubility at 24 h [1] [µM] | other results
13 | O=c1c(O)c(-c2ccc(O)c(O)c2)oc2cc(O)cc(O)c12 [QUERCETIN] | 2.3 | Activity (Caco-2): 1%; Activity [2]: 2.7%; Activity [4]: 0.9%
